# Key:
# [1] = AUMC (0 to infinity) in Sprague-Dawley rat plasma at 8 mg/kg administered through oral gavage measured at 5 mins to 24 hrs post dosing by LC/MS analysis; type: ADME, organism-based; details: in vivo
# Method in brief: (§1)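 Male Sprague-Dawley rats, ten randomly split into two groups (n = 5), single gavage dose of 8 or 16 mg·kg−1 in PEG 400/normal saline (70/30, V/V). Jugular sinus blood into heparinized tubes at 5 min to 24 h; plasma separated at 2200g for 8 min, stored −20 °C. Methanol precipitation with internal standard, LC-MS quantitation against plasma standard curves. Parameters reported as mean ± SD.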
# [2] = Cmax in Sprague-Dawley rat plasma at 8 mg/kg administered through oral gavage measured at 5 mins to 24 hrs post dosing by LC/MS analysis; type: ADME, organism-based; design: dose 8 mg/kg, route oral; details: in vivo; method in brief: as §1
# [3] = tested on: Human immunodeficiency virus 1; assay: Antiviral activity against HIV1 3B harboring reverse transcriptase Y181C mutant infected in human MT4 cells assessed as protection against virus induced cytotoxicity after 5 days by MTT assay; type: functional, cell-based; details: Human immunodeficiency virus 1, 3B, MT4, 120 h
# Method in brief: (§2)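 MTT cytopathicity assay in MT-4 cells (6 × 10^5 cells/mL). Compounds serially diluted 5-fold in triplicate wells, run in parallel on infected and mock-infected cells. Virus added at 100−300 CCID50 per well. Viability read spectrophotometrically at 540 and 690 nm after 5 days, using the median OD of three wells.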
# [4] = tested on: Human immunodeficiency virus 1; assay: Antiviral activity against HIV1 3B harboring reverse transcriptase E138K mutant infected in human MT4 cells assessed as protection against virus induced cytotoxicity after 5 days by MTT assay; type: functional, cell-based; details: Human immunodeficiency virus 1, 3B, MT4, 120 h
# Method in brief: as §2, with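 “wells. EC50 is the concentration giving 50% protection from viral cytopathogenicity.” for “wells.”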
# [5] = MRT (0 to infinity) in Sprague-Dawley rat plasma at 8 mg/kg administered through oral gavage measured at 5 mins to 24 hrs post dosing by LC/MS analysis; type: ADME, organism-based; method in brief: as §1
# [6] = tested on: Human immunodeficiency virus 1; assay: Fold resistance, ratio of IC50 for recombinant HIV1 reverse transcriptase K103N/Y181C double mutant to IC50 for wild type HIV1 reverse transcriptase
# Method in brief: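 Ratio of mutant to WT IC50. Recombinant WT and K103N/Y181C RT were assayed with a kit: template plus DIG-dUTP, biotin-dUTP and dTTP, with or without inhibitor, 1 h at 37 °C. Product was captured on streptavidin, detected with anti-DIG-POD and ABTS, and read at 405 nm. IC50 is the concentration inhibiting biotin-dUTP incorporation by 50%.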
# [7] = MRT (0 to t) in Sprague-Dawley rat plasma at 8 mg/kg administered through oral gavage measured at 5 mins to 24 hrs post dosing by LC/MS analysis; type: ADME, organism-based; method in brief: as §1
# [8] = AUC (0 to infinity) in Sprague-Dawley rat plasma at 8 mg/kg administered through oral gavage measured at 5 mins to 24 hrs post dosing by LC/MS analysis; type: ADME, organism-based; design: dose 8 mg/kg, route oral, time infinity; details: in vivo; method in brief: as §1
smiles,measurement,setting,value
Cc1cc(C#N)cc(C)c1Oc1nc(NC2CCN(Cc3ccc(S(N)(=O)=O)cc3)CC2)nc2ccsc12,AUMC,[1],6474.1 ug/L.hr
same,Cmax,[2],415 ng/mL
same,EC50,[3],3.2 nM
same,EC50,[4],2.9 nM
same,MRT inf,[5],3.84 h
same,Ratio IC50,[6],1.2
same,MRT last,[7],3.44 h
same,AUC,[8],1720.9 ng·h/mL

# From ChEMBL document CHEMBL3853327 (J Med Chem, 2016)
